Laboratory results taken from ChEMBL document CHEMBL4052597, “Symmetrically Substituted Xanthone Amphiphiles Combat Gram-Positive Bacterial Resistance with Enhanced Membrane Selectivity” (J Med Chem, 2017).
Converted amounts (≈) assume the structure as drawn. The source made the active and inactive calls. The calls are words filed in the database; no cut-off is given here. Peptide text beside a SMILES is read from it.

Columns and labels:
Staphylococcus aureus [1] = test: Antibacterial activity against methicillin-resistant Staphylococcus aureus DM 21455 after 24 hrs by two fold dilution assay; type: functional; conditions: DM 21455, 24 h
Outline: (§1)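 CLSI broth macrodilution in cation-adjusted Mueller-Hinton broth. Compounds were dissolved in DMF and diluted in PBS to a 1000 µg/mL stock, then serially 2-fold diluted in CA-MHB. The inoculum came from colonies on 18-20 h TSA plates (direct colony suspension), adjusted to ~5×10^5 CFU/mL. Incubation was 24 h at 35 °C. MIC is the lowest concentration with no visible growth versus control. Biological replicates.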

Staphylococcus aureus [2] = test: Antibacterial activity against methicillin-resistant Staphylococcus aureus DM 9808R after 24 hrs by two fold dilution assay; type: functional; outline: as §1
Bacillus cereus = test: Antibacterial activity against Bacillus cereus ATCC 11778 after 24 hrs by two fold dilution assay; type: functional; conditions: ATCC 11778, 24 h
Outline: (§2)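 Broth macro-dilution per CLSI in cation-adjusted Mueller-Hinton broth; compounds dissolved in DMF, diluted in PBS to 1000 µg/mL stock, then serial 2-fold dilutions in CA-MHB in tubes. Inoculum from 18-20 h TSA colonies (direct colony suspension), adjusted to about 5× 10^5 CFU/mL. MIC read after 24 h at 35 °C as lowest concentration with no visible growth; biological replicates.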

Staphylococcus aureus [3] = test: Antibacterial activity against Staphylococcus aureus DM 4001R after 24 hrs by two fold dilution assay; type: functional; outline: as §1
Enterococcus faecium [4] = test: Antibacterial activity against vancomycin A-resistant Enterococcus faecium VRE 1008 after 24 hrs by two fold dilution assay; type: functional; conditions: VRE 1008, 24 h; outline: as §1
Enterococcus hirae = test: Antibacterial activity against Enterococcus hirae ATCC 9790 after 24 hrs by two fold dilution assay; type: functional; conditions: ATCC 9790, 24 h; outline: as §2
Staphylococcus aureus [5] = test: Antibacterial activity against methicillin-resistant Staphylococcus aureus ATCC 700699 after 24 hrs by two fold dilution assay; type: functional; conditions: Mu50, 24 h; outline: as §1
Staphylococcus aureus [6] = test: Antibacterial activity against methicillin-sensitive Staphylococcus aureus ATCC 29213 after 24 hrs by two fold dilution assay; type: functional; conditions: ATCC 29213, 24 h; outline: as §1
Staphylococcus aureus [7] = test: Antibacterial activity against methicillin-sensitive Staphylococcus aureus ATCC 29737 after 24 hrs by two fold dilution assay; type: functional; conditions: ATCC 29737, 24 h; outline: as §1
Enterococcus faecalis = test: Antibacterial activity against Enterococcus faecalis ATCC 29212 after 24 hrs by two fold dilution assay; type: functional; conditions: ATCC 29212, 24 h; outline: as §2
Staphylococcus aureus [8] = test: Antibacterial activity against methicillin-resistant Staphylococcus aureus ATCC 43300 after 24 hrs by two fold dilution assay; type: functional; conditions: ATCC 43300, 24 h; outline: as §1
Staphylococcus aureus [9] = test: Antibacterial activity against methicillin-resistant Staphylococcus aureus DB6506 after 24 hrs by two fold dilution assay; type: functional; conditions: DB6506, 24 h; outline: as §1
Enterococcus faecium [10] = test: Antibacterial activity against vancomycin A-resistant Enterococcus faecium VRE 1007 after 24 hrs by two fold dilution assay; type: functional; conditions: VRE 1007, 24 h; outline: as §1
Staphylococcus aureus [11] = test: Antibacterial activity against methicillin-resistant Staphylococcus aureus DB68004 after 24 hrs by two fold dilution assay; type: functional; conditions: DB68004, 24 h; outline: as §1
Staphylococcus aureus [12] = test: Antibacterial activity against methicillin-sensitive Staphylococcus aureus DM4400R after 24 hrs by two fold dilution assay; type: functional; outline: as §1
Enterococcus faecium [13] = test: Antibacterial activity against vancomycin A-resistant Enterococcus faecium VRE 1006 after 24 hrs by two fold dilution assay; type: functional; conditions: VRE 1006, 24 h; outline: as §1
Staphylococcus aureus [14] = test: Antibacterial activity against methicillin-sensitive Staphylococcus aureus ATCC 6538 after 24 hrs by two fold dilution assay; type: functional; conditions: ATCC 6538, 24 h; outline: as §1
Staphylococcus aureus [15] = test: Antibacterial activity against methicillin-sensitive Staphylococcus aureus DM4299 after 24 hrs by two fold dilution assay; type: functional; conditions: DM4299, 24 h; outline: as §1
Staphylococcus aureus [16] = test: Antibacterial activity against methicillin-resistant Staphylococcus aureus DB57964 after 24 hrs by two fold dilution assay; type: functional; conditions: DB57964, 24 h; outline: as §1
Staphylococcus aureus [17] = test: Antibacterial activity against methicillin-resistant Staphylococcus aureus ATCC BAA-38 after 24 hrs by two fold dilution assay; type: functional; conditions: ATCC BAA-38, 24 h; outline: as §1
Staphylococcus aureus [18] = test: Antibacterial activity against methicillin-sensitive Staphylococcus aureus DM4583R after 24 hrs by two fold dilution assay; type: functional; outline: as §1
Staphylococcus aureus [19] = test: Disruption of membrane in Staphylococcus aureus isolate DM4001R assessed as increase in ATP leakage at 4 times MIC after 1 hr by ATP bioluminescent assay relative to control; type: functional
Outline: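 S. aureus DM4001 grown to exponential phase, washed three times in 20 mM PBS (pH 7), resuspended to OD600 0.2. Compound added, suspensions held 1 hour at 37 °C, then centrifuged. Supernatant mixed with luciferase/luciferin enzyme mix; extracellular ATP quantified by luminescence. Replicated.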

Lipid bilayer [20] = test: Induction of membrane damage in DOPE/DOPG large unilamellar vesicles assessed as calcein leakage at compound to lipid ratio of 1:16 after 1 hr by fluorescence assay relative to control
Outline: (§3)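 100 nm calcein-loaded LUVs made by film hydration; lipid content set by total phosphorus assay. DOPC/cholesterol (3:1, w/w) mimics mammalian and DOPE/DOPG (3:1, w/w) bacterial membranes. Compound in DMF added at lipid-to-compound ratio 16 (6.25 µM compound), final DMF limited to 0.5%. Fluorescence monitored at ex 490/em 520 nm for 1 hour; replicated.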

Staphylococcus aureus [21] = test: Disruption of cytoplasmic membrane in Staphylococcus aureus isolate DM4001R at 2 times MIC after 3000 secs by SYTOX green dye based fluorescence assay; type: functional
Outline: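 Clinical S. aureus isolate DM4001R incubated with SYTOX Green plus compound; membrane permeabilization read as increased fluorescence intensity. Measurements replicated.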

Lipid bilayer [22] = test: Induction of membrane damage in DOPC/cholesterol large unilamellar vesicles assessed as calcein leakage at compound to lipid ratio of 1:16 after 1 hr by fluorescence assay relative to control; outline: as §3
Staphylococcus aureus [23] = test: Ratio of MIC for Staphylococcus aureus ATCC 29213 after and before 15 serial passages; type: functional
Staphylococcus aureus [24] = test: Antibacterial activity against Staphylococcus aureus ATCC 700699 infected in C57BL6 mouse cornea assessed as decrease in number of viable bacteria at 0.5% administered topically at 2 hrs interval for 4 times starting on day 1 post infection measured post last dose relative to control; type: functional, Mu50

SMILES | MIC (Staphylococcus aureus [1]) | MIC (Staphylococcus aureus [2]) | MIC (Bacillus cereus) | MIC (Staphylococcus aureus [3]) | also measured
CC(C)=CCOc1cc(O)c2c(=O)c3c(O)cc(OCC=C(C)C)cc3oc2c1 | > 50 µg/mL | > 50 µg/mL | > 50 µg/mL | > 50 µg/mL | –
COC(=O)[C@H](CCCNC(=N)N)NC(=O)[C@H](CCCNC(=N)N)NC(=O)COc1cc(OC/C=C(\C)CCC=C(C)C)cc2oc3cc(OC/C=C(\C)CCC=C(C)C)cc(OCC(=O)N[C@@H](CCCNC(=N)N)C(=O)N[C@@H](CCCNC(=N)N)C(=O)OC)c3c(=O)c12 | 25 µg/mL (≈ 19.2 µM) | 25 µg/mL (≈ 19.2 µM) | 25 µg/mL (≈ 19.2 µM) | 25 µg/mL (≈ 19.2 µM) | –
CN[C@H](CC(C)C)C(=O)N[C@H]1C(=O)N[C@@H](CC(N)=O)C(=O)N[C@H]2C(=O)N[C@H]3C(=O)N[C@H](C(=O)N[C@H](C(=O)O)c4cc(O)cc(O)c4-c4cc3ccc4O)[C@H](O)c3ccc(c(Cl)c3)Oc3cc2cc(c3O[C@@H]2O[C@H](CO)[C@@H](O)[C@H](O)[C@H]2O[C@H]2C[C@](C)(N)[C@H](O)[C@H](C)O2)Oc2ccc(cc2Cl)[C@H]1O [VANCOMYCIN] | 1.56 µg/mL (≈ 1.08 µM) | 3.13 µg/mL (≈ 2.16 µM) | 1.56 µg/mL (≈ 1.08 µM) | 1.56 µg/mL (≈ 1.08 µM) | MIC (Enterococcus faecium [4]): > 50 µg/mL; MIC (Enterococcus hirae): 0.78 µg/mL (≈ 0.538 µM); MIC (Staphylococcus aureus [5]): 1.56 µg/mL (≈ 1.08 µM); MIC (Staphylococcus aureus [6]): 1.56 µg/mL (≈ 1.08 µM); MIC (Staphylococcus aureus [7]): 0.78 µg/mL (≈ 0.538 µM); MIC (Enterococcus faecalis): 1.56 µg/mL (≈ 1.08 µM); MIC (Staphylococcus aureus [8]): 0.78 µg/mL (≈ 0.538 µM); MIC (Staphylococcus aureus [9]): 0.78 µg/mL (≈ 0.538 µM); MIC (Enterococcus faecium [10]): > 50 µg/mL; MIC (Staphylococcus aureus [11]): 1.56 µg/mL (≈ 1.08 µM); MIC (Staphylococcus aureus [12]): 0.78 µg/mL (≈ 0.538 µM); MIC (Enterococcus faecium [13]): > 50 µg/mL; MIC (Staphylococcus aureus [14]): 0.78 µg/mL (≈ 0.538 µM); MIC (Staphylococcus aureus [15]): 1.56 µg/mL (≈ 1.08 µM); MIC (Staphylococcus aureus [16]): 0.78 µg/mL (≈ 0.538 µM); MIC (Staphylococcus aureus [17]): 1.56 µg/mL (≈ 1.08 µM); MIC (Staphylococcus aureus [18]): 1.56 µg/mL (≈ 1.08 µM)
CCCCN(CCCC)CCCNC(=O)COc1cc(OCC=C(C)C)cc2oc3cc(OCC=C(C)C)cc(OCC(=O)NCCCN(CCCC)CCCC)c3c(=O)c12 | 3.13 µg/mL (≈ 3.69 µM) | 3.13 µg/mL (≈ 3.69 µM) | 6.25 µg/mL (≈ 7.36 µM) | 3.13 µg/mL (≈ 3.69 µM) | –
CC(C)=CCOc1cc(OCC(=O)N[C@@H](CCCNC(=N)N)C(N)=O)c2c(=O)c3c(OCC(=O)N[C@@H](CCCNC(=N)N)C(N)=O)cc(OCC=C(C)C)cc3oc2c1 | 6.25 µg/mL (≈ 7.59 µM) | 6.25 µg/mL (≈ 7.59 µM) | 12.5 µg/mL (≈ 15.2 µM) | 12.5 µg/mL (≈ 15.2 µM) | –
COC(=O)[C@H](CCCCN)NC(=O)COc1cc(OCC=C(C)C)cc2oc3cc(OCC=C(C)C)cc(OCC(=O)N[C@@H](CCCCN)C(=O)OC)c3c(=O)c12 | 6.25 µg/mL (≈ 7.84 µM) | 12.5 µg/mL (≈ 15.7 µM) | 6.25 µg/mL (≈ 7.84 µM) | 12.5 µg/mL (≈ 15.7 µM) | Activity (Staphylococcus aureus [19]): 106.7%; Activity (Lipid bilayer [20]): 48.2%; Activity (Staphylococcus aureus [21]): Active; Activity (Lipid bilayer [22]): < 20%
COc1c(N2CCNC(C)C2)c(F)cc2c(=O)c(C(=O)O)cn(C3CC3)c12 (stereo unspecified) [GATIFLOXACIN] | – | – | – | – | Ratio (Staphylococcus aureus [23]): 64
CC[C@H](C)[C@H](NC(=O)CN)C(=O)NCC(=O)N[C@@H](CCCCN)C(=O)N[C@@H](Cc1ccccc1)C(=O)N[C@@H](CC(C)C)C(=O)N[C@@H](CCCCN)C(=O)N[C@@H](CCCCN)C(=O)N[C@@H](C)C(=O)N[C@@H](CCCCN)C(=O)N[C@@H](CCCCN)C(=O)N[C@@H](Cc1ccccc1)C(=O)NCC(=O)N[C@@H](CCCCN)C(=O)N[C@@H](C)C(=O)N[C@@H](Cc1ccccc1)C(=O)N[C@H](C(=O)N[C@@H](CCCCN)C(=O)N[C@H](C(=O)N[C@@H](CC(C)C)C(=O)N[C@@H](CCCCN)C(=O)N[C@@H](CCCCN)C(=O)O)[C@@H](C)CC)C(C)C (H-GIGKFLKKAKKFGKAFVKILKK-OH) | 12.5 µg/mL (≈ 5.04 µM) | 25 µg/mL (≈ 10.1 µM) | 12.5 µg/mL (≈ 5.04 µM) | 12.5 µg/mL (≈ 5.04 µM) | Activity (Staphylococcus aureus [24]): 93.3%
